# Apaf-1 inh: inhibitors of human Apaf-1 apoptosome, primary screen, biochemical, DEVD-Rh110 fluorescence, uHTS; Apoptotic protease-activating factor 1 (Homo sapiens), O14727; reconstituted apoptosome caspase-3 activity; inhibition, % at 20 µM; hit rate 0.71% among 330,000; active = inhibition of at least 40% at 20 µM;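 also: plate controls were DMSO wells for no effect and DEVD-CHO caspase inhibitor wells for full effect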
#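 Medium: Hepes buffer, pH 7.5 / System: biochemical Apaf-1 apoptosome reconstitution / Measured by: Rh110 fluorescence, excitation 480 nm, emission 540 nm / Times: compound with Apaf-1, dATP, procaspase-3 30 min, then 50 min reaction, room temperature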
# PP5 primary: PP5 phosphatase inhibitors, primary screen, biochemical, fluorescence; Serine/threonine-protein phosphatase 5 (Homo sapiens), P53041; purified PP5c, OMFP substrate fluorescence; inhibition, % at 6.7 µM; hit rate 0.18% among 320,000;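 active = inhibition above the campaign's mean inhibition across all tested compounds plus 3 SD, cut at about 9.5% in these data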;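 also: 0% = DMSO only and 100% = 100 µM cantharidin control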
# PP1 inh: PP1-alpha phosphatase inhibitors, primary screen, counter-screen for PP5 inhibitor project, biochemical, fluorescence, OMFP substrate, single point | purified PP1alpha | Serine/threonine-protein phosphatase PP1-alpha catalytic subunit (Homo sapiens), P62136 | hit rate 0.9% among 320,000 | AID 2235, 2010 | inhibition, % at 6.7 µM;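 active = inhibition above the mean inhibition of all tested compounds plus 3 SD, computed separately for each screening campaign, cut at about 15% in these data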
# Target sequence (P62136 whole entry, looked up): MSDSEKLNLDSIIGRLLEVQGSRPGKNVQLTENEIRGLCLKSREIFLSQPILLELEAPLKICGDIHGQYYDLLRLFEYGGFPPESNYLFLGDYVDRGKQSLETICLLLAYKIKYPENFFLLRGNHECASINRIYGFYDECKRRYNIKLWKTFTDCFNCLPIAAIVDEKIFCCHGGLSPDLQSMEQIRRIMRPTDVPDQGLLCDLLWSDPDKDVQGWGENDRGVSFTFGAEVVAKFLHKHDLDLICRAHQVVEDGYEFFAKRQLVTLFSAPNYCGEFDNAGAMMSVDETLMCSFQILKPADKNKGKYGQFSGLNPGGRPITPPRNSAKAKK
# TDP2 inh: human TDP2 enzyme inhibitors, primary screen, biochemical, epi absorbance, recombinant enzyme; T5PNP hydrolysis, p-nitrophenol absorbance 415 nm; hit rate 0.34% among 370,000; inhibition, % at 12.8 µM; Tyrosyl-DNA phosphodiesterase 2 (Homo sapiens), O95551;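 active = inhibition above the mean of all tested compounds plus 3 SD, set per campaign, cut at about 25% in these data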;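 also: 0% = DMSO with enzyme and 100% = buffer with substrate but no TDP2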
# Target sequence (O95551 whole entry, looked up): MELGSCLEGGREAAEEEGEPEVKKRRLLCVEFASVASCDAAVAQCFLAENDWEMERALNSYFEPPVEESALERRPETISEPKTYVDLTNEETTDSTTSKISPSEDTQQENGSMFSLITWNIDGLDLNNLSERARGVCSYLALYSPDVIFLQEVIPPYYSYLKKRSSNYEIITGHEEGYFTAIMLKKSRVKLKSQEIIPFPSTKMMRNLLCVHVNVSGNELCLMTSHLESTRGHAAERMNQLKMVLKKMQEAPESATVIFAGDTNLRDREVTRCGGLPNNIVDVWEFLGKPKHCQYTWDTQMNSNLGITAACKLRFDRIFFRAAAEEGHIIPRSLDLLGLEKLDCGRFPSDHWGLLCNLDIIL
#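 Test system: human TDP2 enzyme; Input: 120 nM TDP2 per well; Buffer or medium: Mg2+-containing Tris-HCl buffer, pH 7.5; Reagent: 5 mM T5PNP; Dosing: 12.8 µM single point, 1% DMSO; Incubation: reaction 2 h, 37 °C; Detection: p-Nitrophenol epi absorbance; Read-out: % inhibition relative to enzyme-containing and enzyme-free wells; Replicates: single well per compound.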
# GSTO1 inh: inhibitors of recombinant GSTO1, primary screen, counter-screen for RBBP9 inhibitor project, biochemical, fluorescence polarization; AID 1974, 2009; hit rate 1.1% among 300,000; Glutathione S-transferase omega-1 (Homo sapiens), P78417; activity-based probe fluorescence polarization; inhibition, % at 5.96 µM;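 active = inhibition above the campaign mean inhibition plus 3 SD, cut at about 35% in these data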;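 also: 0% = GSTO1-1 with DMSO and 100% = wells lacking GSTO1-1 enzyme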
# Apaf-1 inh conf2: Apaf-1 inhibitors, single-dose retest, confirmation, biochemical, fluorescence, DEVD-Rh110, 20 µM. shares compounds with Apaf-1 inh. reconstituted apoptosome, caspase-3 DEVD-Rh110 fluorescence. inhibition, % at 20 µM. hit rate 25% among 1,800;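 active = mean inhibition of at least 40% at 20 µM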;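 also: plate controls were DMSO wells for no effect and DEVD-CHO caspase inhibitor control wells for full effect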
# Rh110 quench: Rh110 fluorescence interference by putative Apaf-1 inhibitors, confirmation, artefact control for Apaf-1 inhibitor project, biochemical, 20 µM; shares compounds with Apaf-1 inh; quenched caspase reaction; activation (fluorescence interference), % at 20 µM; 1,800 tested, under 10 active;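 active = signal rise of 40% or more at 20 µM, treated as a fluorescence artifact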
# Apaf1 inh interf: fluorescence interference of Apaf-1 inhibitor hits, dose response, artefact control for Apaf-1 inhibitor project. fluorescence interference counterscreen, Apaf-1 assay format. shares compounds with Apaf-1 inh. 460 tested, under 10 active. AID 588538, 2011. IC50, µM; call rule not given here
# The depositor's hits bear a star; x = no result given. Compounds with a hit are over-represented: about 2.1% of the library has one in this group of screens.
SMILES,Apaf-1 inh,PP5 primary,PP1 inh,TDP2 inh,GSTO1 inh,Apaf-1 inh conf2,Rh110 quench,others
COC(=O)[C@@]12CCCCC3=C1N(CCC3)C(=O)[C@H]2CC(=O)N1CCCC1,x,x,x,-8,x,x,x,
O=[N+]([O-])c1ccc(N/N=C/c2ccc(O)c(O)c2O)c(S(=O)(=O)N2CCOCC2)c1,63*,x,x,-8,x,43*,9,Apaf1 inh interf=>100
C#CCOCCOCCOCCNc1nc(N2CCOCC2)nc(N2CCN(C(=O)[C@H]([C@@H](C)CC)n3cc(CCCN=C(N)N)nn3)CC2)n1,3,3,2,-9,-3,x,x,
CCC(=O)Nc1c(S(=O)(=O)c2ccccc2)c2nc3ccccc3nc2n1C(C)c1ccccc1 (centres undefined),35,4,-5,-20,-4,x,x,
CCC(=O)N(CCc1ccccc1C)Cc1cc2cc3c(cc2[nH]c1=O)OCO3,41*,1,-3,4,17,8,3,
Cc1ccc(N=Cc2ccc(N(C)C)cc2)cc1,-6,2,-5,8,6,x,x,
CN(C)C=Nc1ccc2nc3c(cc2c1)[nH]c1ccccc13,46*,3,-1,3,25,44*,-2,Apaf1 inh interf=>100
Cc1noc(C)c1COc1ccccc1C(=O)N1CCN(c2cccc(Cl)c2)CC1,52*,4,1,6,x,35,8,
COc1ccc(CNc2ccc3cn[nH]c3c2)c(OC)c1OC,46*,0,-2,19,33,39,-2,
COc1ccc2nc(C)cc(N/N=C/c3ccccc3)c2c1,50*,2,3,x,x,4,7,
Cc1cccc(C)c1NC(=O)CN1CCN(CCCC(c2ccc(F)cc2)c2ccc(F)cc2)CC1,51*,3,1,2,3,19,11,
CCCN1C(=O)c2[nH]nc(-c3ccccc3)c2C1c1ccc(C)cc1 (centres undefined),x,x,x,2,x,x,x,
COc1ccc(-n2nc3cc(N)c(Br)cc3n2)cc1,69*,4,3,-1,17,4,4,
COC1=C[C@H](C(=O)NC2CCN(Cc3ccccc3)CC2)C(C)C(c2ccccc2)CC1=O (some centres undefined),x,x,x,4,x,x,x,
C[C@@H]1/C=C/CC(=O)N[C@H](c2ccccc2)[C@H](C)/C=C/CC(=O)N[C@@H]1c1ccccc1,x,x,x,4,x,x,x,
O=C(CSc1cc(Cl)ccc1Cl)N/N=C/c1ccc[nH]1,x,x,x,6,x,x,x,
CCOC(=O)c1[nH]c2ccccc2c1NC(C)=O,-3,2,-4,16,-2,x,x,
O=C(NC(c1ccc(Cl)cc1)c1cc(Cl)c2cccnc2c1O)c1cccnc1 (centres undefined),x,-2,0,-1,0,x,x,
CC(=O)n1cc(Nc2ccccc2C(=O)O)c2ccccc21,1,-1,-4,-2,10,x,x,
COc1ccc(-c2cc(=O)n(-c3ccc([N+](=O)[O-])cc3)[nH]2)cc1,65*,9,15,-1,53*,14,4,
CC(C)N1CCc2c(-c3nc4ccccc4s3)csc2C1,x,x,x,-1,x,x,x,
COCCCN1C(=O)[C@H](CC(=O)N2CCC(c3ccccc3)CC2)[C@]2(C(=O)OC)CCCCC=C12,x,x,x,-2,x,x,x,
CN=c1scc(-c2cccs2)n1/N=C/c1ccc(O)c(O)c1O,16,7,2,-1,-9,x,x,
CN(C)c1ccc(C2Nc3cccc4cccc(c34)N2)cc1,18,-2,0,0,20,x,x,
COC(=O)C1CN(Cc2cn(Cc3ccc(Cl)cc3)nn2)CCS(=O)(=O)N1Cc1ccc(F)cc1 (centres undefined),x,x,x,11,x,x,x,
SMILES,Apaf-1 inh,PP5 primary,PP1 inh,TDP2 inh,GSTO1 inh,Apaf-1 inh conf2,Rh110 quench,others
CN(CCO)c1cccc2c1S(=O)(=O)N(Cc1cn(Cc3ccc(F)cc3)nn1)Cc1ccccc1O2,x,x,x,0,x,x,x,
CCOc1ccccc1N1CCN(C(=O)C2c3ccccc3Oc3ccccc32)CC1,41*,2,3,-10,5,40*,7,Apaf1 inh interf=>100
c1ccc2c(C[C@@H]3CNCCN3CCC34CC5CC(CC(C5)C3)C4)cccc2c1,66*,x,x,-1,x,24,14,
CCn1c(Cc2cccs2)nnc1SCC(=O)c1ccc(Cl)cc1,x,x,x,6,x,x,x,
CC(C)Cn1c(N)c(C(=O)COC(=O)C2CCCCC2)c(=O)n(C)c1=O,43*,0,0,-6,-5,12,6,
COc1c2occc2c(OC)c2c(=O)cc(C)oc12,-1,-2,-6,6,5,x,x,
COc1ccc(S(=O)(=O)N2CCCCCC2)cc1C(=O)N(C)Cc1c(F)cccc1Cl,43*,-1,1,-8,x,31,4,
CCC[C@@H](CN1CCC[C@H]1CN1C(N)=NC[C@H]1CC(C)C)N1C[C@@H](Cc2ccccc2)N(CCCC2CCCC2)C1=N,59*,x,x,-7,x,15,9,
C#CCOCCOCCOCCNc1nc(N2CCN(C(=O)C([C@@H](C)O)n3cc([C@@H](N)CCCCN)nn3)CC2)nc(N2CCN(C(=O)[C@H](CCCN=C(N)N)n3cc(C(N)[C@@H](C)CC)nn3)CC2)n1 (some centres undefined),46*,x,x,x,x,-3,-3,
O=C1C2C3C=CC(C2C(=O)N1c1ccccc1O)C1C2C(=O)N(c4ccccc4O)C(=O)C2C31 (centres undefined),-6,1,-5,11,11,x,x,
COC(=O)C1CCN(C(=O)COc2ccc(N(C)S(=O)(=O)c3ccc(C)cc3)cc2)CC1,2,2,-2,6,x,x,x,
CCCCc1c(C)c(C#N)c2[nH]c3ccccc3n2c1=O,45*,5,0,2,-142,50*,7,Apaf1 inh interf=>100
COc1cc(C)c2c(c1C=O)Oc1c(c(C)c(O)c3c1C(O)OC3=O)OC2=O (centres undefined),56*,7,15,-4,11,35,-3,
C=C1[C@@H](C)CN[C@@H]1CCO,x,x,x,-2,x,x,x,
O=C(CCn1c2c(c3ccccc31)CCCC2)NNC(=O)c1ccc(Cl)c([N+](=O)[O-])c1,89*,-10,-7,-5,-2,87*,8,Apaf1 inh interf=>100
